From ChEMBL document CHEMBL3588754, “Parallel Synthesis of Hexahydrodiimidazodiazepines Heterocyclic Peptidomimetics and Their in Vitro and in Vivo Activities at μ (MOR), δ (DOR), and κ (KOR) Opioid Receptors” (J Med Chem, 2015)
The source made the active and inactive calls.

What was measured:
Serum = assay: Drug uptake in C57BL/6 mouse serum at 30 mg/kg, po after 30 mins by LC-MS/MS analysis; type: ADME, organism-based; details: in vivo, 0.5 h
Procedure, shortened: (§1)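 Male C57BL/6J mice dosed orally at 30 mg/kg in 1:1:8 ethanol/Tween-80/saline, killed at 30, 60, or 90 min. Serum deproteinized with 4 volumes of cold MeCN. Perfused brains homogenized. Supernatants dried and reconstituted in 20% MeCN. C18 LC–MS/MS with summed ion-transition peak areas. Two mice per time point, mean peak area ± SEM.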

Mus musculus [1] = assay: Antinociceptive effect in C57BL/6 mouse assessed as tail withdrawal latency measured up to 2 hrs by 55 degC Warm water tail withdrawal assay in presence of 100 nM, icv SNC80; type: functional, organism-based
Procedure, shortened: (§2)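 Test agent given to male C57BL/6J mice 2 h before agonist challenge: morphine 10 mg/kg ip, U50,488 10 mg/kg ip, or SNC-80 100 nmol icv. 55 °C warm-water tail withdrawal read 30 min after the agonist. % antinociception relative to baseline latency with 15 s cutoff.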

Mus musculus [2] = assay: Analgesic activity in ip dosed C57BL/6 mouse assessed as inhibition of acetic acid-induced writhing response measured after 5 mins by acetic acid writhing assay; type: functional; details: C57BL/6, ip
Procedure, shortened: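 Adult male C57BL/6J mice, eight per dose, were given a single graded ip dose in 1:1:8 ethanol/Tween-80/saline vehicle. After 25 min they received 0.9% acetic acid ip. Writhes were counted for 15 min starting 5 min later. % antinociception was taken relative to the ip vehicle group, and ED50 with 95% CI was obtained by regression.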

Mus musculus [3] = assay: Toxicity in C57BL/6 mouse assessed as coordinated locomotor activity at 30 nM, icv up to 60 mins; type: organism-based; details: in vivo, icv_or_intrathecal, 1 h, 0.03 µM
Procedure, shortened: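 Rotorod test after seven habituation trials, the last used as baseline. Test agent 30 nmol icv, vehicle 50% DMSO/saline. Accelerating trials (0–20 rpm, 180 s max) from 10 min over 60 min. Latency to fall expressed as % change from baseline. n = 8–16 per group, repeated-measures/two-way ANOVA with Tukey.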

[4] = target: Delta-type opioid receptor (Homo sapiens, UniProt P41143); assay: Agonist activity at delta opioid receptor (unknown origin) expressed in CHO-K1 cells assessed as inhibition of forskolin-induced cAMP accumulation by FRET assay; type: functional, cell-based
Procedure, shortened: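 CHO cells stably expressing DOR, plated at 20 000 cells/well (figure legend: 100 000). Exposed to test agent with 4 μM forskolin (legend: 1 μM) in 1× PBS with 1 mM […] for 30 min at rt. HTRF cAMP read-out with europium cryptate and d2 in lysis buffer for 1 h. EC50 ± SEM from three experiments, two replicates each.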

Mus musculus [5] = assay: Antinociceptive effect in icv treated C57BL/6 mouse assessed as tail withdrawal latency at 30 nM, icv measured up to 2 hrs by 55 degC Warm water tail withdrawal assay; type: functional
Mus musculus [6] = assay: Antinociceptive effect in C57BL/6 mouse assessed as tail withdrawal latency at 30 mg/kg, po measured up to 2 hrs by 55 degC Warm water tail withdrawal assay; type: functional
Mus musculus [7] = assay: Antinociceptive effect in C57BL/6 mouse assessed as tail withdrawal latency measured at 30 nM, icv up to 2 hrs by 55 degC Warm water tail withdrawal assay in presence of 30 nM, icv naloxone methiodide on same side of blood brain barrier impermeable opioid antagonist; type: functional, organism-based
Procedure, shortened: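 Adult male C57BL/6J mice, 55 °C warm-water tail withdrawal. Naloxone methiodide pretreatment (30 nmol icv or 30 mg/kg sc) 30 min before the test agent (30 nmol icv in 50% DMSO/saline, or 10 mg/kg ip in 1:1:8 ethanol/Tween-80/saline). Read 30 min after the test agent. % antinociception vs baseline latency with 15 s cutoff. n = 8, mean ± SEM, one-way ANOVA/Tukey.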

Mus musculus [8] = assay: Antinociceptive effect in C57BL/6 mouse assessed as tail withdrawal latency at 10 mg/kg, ip measured up to 2 hrs by 55 degC Warm water tail withdrawal assay; type: functional
Mus musculus [9] = assay: Antinociceptive effect in C57BL/6 mouse assessed as tail withdrawal latency measured up to 2 hrs by 55 degC Warm water tail withdrawal assay in presence of 10 mg/kg, ip morphine; type: functional, organism-based; procedure, shortened: as §2
Mus musculus [10] = assay: Antinociceptive effect in icv dosed C57BL/6 mouse assessed as tail withdrawal latency measured up to 2 hrs by 55 degC Warm water tail withdrawal assay in presence of 0.5 mg/kg, sc naltrindole; type: functional, organism-based
Brain = assay: Drug uptake in C57BL/6 mouse brain at 30 mg/kg, po after 30 mins by LC-MS/MS analysis; type: ADME, organism-based; details: in vivo, 0.5 h; procedure, shortened: as §1
Mus musculus [11] = assay: Antinociceptive effect in icv dosed C57BL/6 mouse assessed as tail withdrawal latency measured up to 2 hrs by 55 degC Warm water tail withdrawal assay; type: functional
Mus musculus [12] = assay: Antinociceptive tolerance in C57BL/6 mouse assessed as tail withdrawal latency measured treated at 5 nmol, icv first dose second dose after 8 hrs by 55 degC Warm water tail withdrawal assay; type: functional
Procedure, shortened: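 Acute tolerance was tested in C57BL/6J mice, 8 per dose. The first icv dose was given at time 0: 3 nmol morphine or 5 nmol test agent. A second icv dose between 0.3 and 100 nmol followed 8 h later. Tail withdrawal at 55 °C was measured 30 min after the second injection. Tolerance was judged from the shift in ED50 between single and repeated treatment.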

Mus musculus [13] = assay: Antinociceptive effect in C57BL/6 mouse assessed as tail withdrawal latency measured up to 2 hrs by 55 degC Warm water tail withdrawal assay in presence of 10 mg/kg, ip U50488; type: functional, organism-based; procedure, shortened: as §2
Mus musculus [14] = assay: Antinociceptive effect in C57BL/6 mouse assessed as tail withdrawal latency […] by 55 degC Warm water tail withdrawal assay in presence of 30 mg/kg, sc naloxone methiodide on other side of blood brain barrier impermeable opioid antagonist; type: functional, organism-based
Mus musculus [15] = assay: Antinociceptive effect in po dosed C57BL/6 mouse assessed as tail withdrawal latency measured up to 2 hrs by 55 degC Warm water tail withdrawal assay; type: functional; details: C57BL/6, Tail
Mus musculus [16] = assay: Antinociceptive effect in C57BL/6 mouse assessed as tail withdrawal latency measured at 10 mg/kg, ip […] by 55 degC Warm water tail withdrawal assay in presence of 30 mg/kg, sc naloxone methiodide on same side of blood brain barrier impermeable opioid antagonist; type: functional, organism-based
Mus musculus [17] = assay: Antinociceptive effect in icv dosed MOR knock out C57BL/6 mouse assessed as tail withdrawal latency measured up to 2 hrs by 55 degC Warm water tail withdrawal assay; type: functional, organism-based
Mus musculus [18] = assay: Antinociceptive effect in C57BL/6 mouse assessed as tail withdrawal latency measured at 30 nM, icv […] by 55 degC Warm water tail withdrawal assay in presence of 30 nM, icv naloxone methiodide on other side of blood brain barrier impermeable opioid antagonist; type: functional, organism-based
[19] = target: Delta-type opioid receptor (Rattus norvegicus, UniProt P33533); assay: Displacement of [3H]DPDPE from delta opioid receptor in rat cortices by competition binding assay
Procedure, shortened: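 Rat cortex membranes were prepared in 50 mM Tris pH 7.4 with 10 mM MgCl2 and 200 μM PMSF. Assay used 2 nM [3H]DPDPE, incubated 2.5 h at 25 °C. Unlabeled DPDPE defined nonspecific binding. Filtration was through BSA-soaked GF/B filters, with scintillation counting. Ki is mean ± SD of two experiments, each in duplicate.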

Mus musculus [20] = assay: Antinociceptive effect in icv dosed KOR knock out C57BL/6 mouse assessed as tail withdrawal latency measured up to 2 hrs by 55 degC Warm water tail withdrawal assay; type: functional, organism-based
Mus musculus [21] = assay: Antinociceptive effect in icv dosed C57BL/6 mouse assessed as tail withdrawal latency measured up to 2 hrs by 55 degC Warm water tail withdrawal assay in presence of 4 nmol, icv ICI174864; type: functional, organism-based
Mus musculus [22] = assay: Antinociceptive effect in ip dosed C57BL/6 mouse assessed as tail withdrawal latency measured up to 2 hrs by 55 degC Warm water tail withdrawal assay; type: functional; details: C57BL/6, Tail
[23] = target: Kappa-type opioid receptor (Cavia porcellus, UniProt P41144); assay: Displacement of [3H]U69593 from kappa opioid receptor in guinea pig cortices and cerebella by competition binding assay
Procedure, shortened: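 Guinea pig cortex and cerebellum membranes were prepared in 50 mM Tris pH 7.4 with 10 mM MgCl2. Assay used 2 nM [3H]U69,593, incubated 2 h at 25 °C. Unlabeled U50,488 defined nonspecific binding. Filtration was through GF/B filters, with scintillation counting. Ki is mean ± SD of two experiments, each in duplicate.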

CC(C)C[C@H]1CN2C(=CC3=NC[C@H](C(C)C)N3C[C@@H]2Cc2ccc(O)cc2)N1CCc1ccccc1
Drug uptake (Serum): Active
Activity (Mus musculus [1]): Active
ED50 (Mus musculus [2]): 0.07 mg/kg
Activity (Mus musculus [3]): Non-toxic
EC50 [4]: 366 nM
Time (Mus musculus [5]): 80 min
Time (Mus musculus [6]): 110 min
inhibition (Mus musculus [7]): inactive
Time (Mus musculus [8]): 80 min
Activity (Mus musculus [9]): Active
inhibition (Mus musculus [10]): inactive
Drug uptake (Brain): Not Active
Activity (Mus musculus [11]): Dose-dependent effect
ED50 (Mus musculus [12]): 2.32 nmol
Activity (Mus musculus [13]): Active
Activity (Mus musculus [14]): Active
ED50 (Mus musculus [15]): 23.2 mg/kg
inhibition (Mus musculus [16]): inactive
inhibition (Mus musculus [17]): inactive
Activity (Mus musculus [18]): Active
Ki [19]: 32 nM
inhibition (Mus musculus [20]): inactive
inhibition (Mus musculus [21]): inactive
ED50 (Mus musculus [22]): 5.09 mg/kg
Ki [23]: 23 nM
